Shown are actives, neighbours in structure and some others; about 3.5% of the full set was active somewhere.
MEKK2 mut-MEK5: signal of MEK5 binding to mutant human MEKK2 PB1 domain; bead flow cytometry, Alexa488-MEK5 binding to MEKK2 mutant; percent response, % at 10 µM; 290,000 tested, 0.35% active; AID 1530; in the data active = percent response above about 24%, passing the limit was not always enough
WT yeast gro inh: growth inhibition of WT yeast, mitochondrial fusion screen; mitochondrial fusion phenotypic screen, WT strain; inhibition, % at 10 µM; 190,000 tested, 2.1% active; in the data active = inhibition above about 58%; tested in S. cerevisiae
ABCB1 block: blocks JC-1 efflux by human ABCB1 transporter. CCRF-Adr cells, flow cytometry. inhibition, % at 6.6 µM. AID 1326. 190,000 tested, 0.067% active; in the data active = inhibition above about 40%;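 also: 0% = vehicle and 100% = reference inhibitor; higher value means more JC-1 retained so stronger ABCB1 efflux block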
MEKK3 PB1 HTS: MEKK3-MEK5 PB1 interaction, increase or decrease | 290,000 tested, 1.4% active | bead-based flow cytometry, Alexa488-MEK5 binding to MEKK3; actives lie on both sides; 0 = blocked by unlabeled MEK5, 100 = vehicle | binding response (% of control), % at 10 µM;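 active = binding response more than 3 SD above or below the average of its plate-row segment, actives on both sides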;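 also: Alexa488 bead fluorescence after subtracting the streptavidin-only scavenger bead signal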
ABCG2 inh: human ABCG2 inhibition, ABCB1 as counter-screen. 190,000 tested, 0.1% active. Q9UNQ0. IgMXP3 cells, JC-1 efflux, flow cytometry. inhibition, % at 6.6 µM;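 active = inhibition above 80%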;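 also: 0% = DMSO and 100% = nicardipine control wells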
Target sequence (Q9UNQ0 whole entry, looked up): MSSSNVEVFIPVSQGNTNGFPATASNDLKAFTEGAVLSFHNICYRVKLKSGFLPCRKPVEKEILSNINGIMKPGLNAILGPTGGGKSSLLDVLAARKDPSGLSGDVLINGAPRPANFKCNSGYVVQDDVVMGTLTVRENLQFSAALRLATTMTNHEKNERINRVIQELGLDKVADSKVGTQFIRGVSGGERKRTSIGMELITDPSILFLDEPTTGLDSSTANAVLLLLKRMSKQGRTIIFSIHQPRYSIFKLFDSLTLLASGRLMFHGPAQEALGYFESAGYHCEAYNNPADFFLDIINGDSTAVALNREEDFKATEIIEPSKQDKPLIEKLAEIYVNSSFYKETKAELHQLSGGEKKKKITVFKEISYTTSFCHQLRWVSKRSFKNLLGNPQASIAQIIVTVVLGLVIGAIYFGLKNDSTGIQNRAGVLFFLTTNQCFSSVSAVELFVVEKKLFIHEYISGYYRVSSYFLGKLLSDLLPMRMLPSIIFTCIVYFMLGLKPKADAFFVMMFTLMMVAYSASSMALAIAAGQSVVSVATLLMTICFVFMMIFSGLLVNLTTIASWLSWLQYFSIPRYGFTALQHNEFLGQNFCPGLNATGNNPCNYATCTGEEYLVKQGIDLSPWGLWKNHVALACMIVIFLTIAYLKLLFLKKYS
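Incubation: cells with compound and JC-1, 10 min at 25 °C, rotating, no wash / Test system: IgMXP3 (ABCG2) plus far-red-tagged CCRF-Adr (ABCB1) cells / Compound dosing: one concentration, 6.6 µM final / Also added: JC-1 fluorescent substrate / Evaluation: efflux inhibition in percent versus controls / Detection: flow cytometry, 530 nm JC-1 signal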
MEKK2wt PB1 HTS: raises or lowers MEK5 binding to wildtype human MEKK2 PB1 domain | Q9Y2U5 | AID 1531 | 290,000 tested, 1.1% active | binding response (% of control), % at 10 µM | bead flow cytometry, Alexa488-MEK5 binding to MEKK2 WT; actives lie on both sides; in the data active = binding response below about 67% or above about 130%
MEKK2wt confirm: raises or lowers MEK5 binding to wildtype human MEKK2, retest | 5,900 tested, 2.4% active | binding response (% of control), % at 10 µM | AID 1892 | bead flow cytometry, Alexa488-MEK5 binding to MEKK2 WT; actives lie on both sides | shares compounds with MEKK3 PB1 HTS; in the data active = binding response below about 16% or above about 210%; inactive = in between
MEKK2mut confirm: signal of MEK5 binding to mutant human MEKK2, retest | shares compounds with MEKK3 PB1 HTS | bead flow cytometry, Alexa488-MEK5 binding to MEKK2 mutant | percent response, % at 10 µM | 5,900 tested, 2% active; in the data active = percent response mostly above about 71%, no sharp cut-off; inactive = mostly below about 38%;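 also: higher means compound restores mutant binding toward wildtype level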
MEKK3 confirm: confirmation of inhibitors of MEK5 binding to human MEKK3. binding response (% of control), % at 10 µM. bead flow cytometry, Alexa488-MEK5 binding to MEKK3; active compounds read low. shares compounds with MEKK3 PB1 HTS. 5,900 tested, 1.8% active;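 active = binding response below 72% of control, or above a set upper limit, though filed actives all read lower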;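 also: 100% = DMSO only wells and 0% = binding blocked by excess unlabeled MEK5; lower values mean stronger disruption of MEK5 binding to MEKK3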
* marks the source's active call; other numbers are inactive results; nt = no result given; [ ] = remark or other dose.

SMILES	MEKK2 mut-MEK5	WT yeast gro inh	ABCB1 block	MEKK3 PB1 HTS	ABCG2 inh	MEKK2wt PB1 HTS	MEKK2wt confirm	MEKK2mut confirm	MEKK3 confirm
CCOC(=O)C(C(=O)Nc1cccc(C)c1)C1CCCCC1 (stereo not drawn)	-34	-3	0	99	1	-4.0*[inhibitor]	103	2	109
COc1cccc(CN2CC(C(=O)NCC3CCOCC3)CCC2=O)c1 (stereo not drawn)	9	nt	nt	103	nt	100	nt	nt	nt
NC1=NC[C@H](Cc2ccc(O)cc2)N1CCC12CC3CC(CC(C3)C1)C2	21	nt	nt	108	nt	138*	128	8	100
Cc1sc2nc(CN3CCCC3)nc(N3CCN(S(=O)(=O)c4cccs4)CC3)c2c1C	4	nt	2	103	1	145*	141	36	109
CCc1ccc(-c2cc(C(=O)NCc3ccccn3)c3ccccc3n2)cc1	-3	15	11	94	19	96	nt	nt	nt
CC(C)(C)C1CCC(=NNc2nc3ccccc3[nH]2)CC1 (stereo not drawn)	6	11	0	105	5	115	nt	nt	nt
CC(C)(C)Nc1nc(Oc2ccc(=O)[nH]n2)nc(N2CCOCC2)n1	-2	-3	1	75*[inhibitor]	3	88	104	0	101
Cc1cc(Cl)ccc1NC(=S)NCC(C)C	0	7	0	138*	6	111	103	8	103
O=c1oc2ccccc2c2c1SC(C(F)(F)F)C2 (stereo not drawn)	3	13	0	99	3	103	nt	nt	nt
Cc1nc2ccccc2nc1OCc1cccc(Cl)c1	-1	5	1	128*	4	102	104	5	106
Cc1ccc(CN2CCN(/N=C/c3ccc(C(=O)O)cc3)CC2)c(C)c1	10	-1	-1	108	-5	112	nt	nt	nt
Cc1ccc(S(=O)(=O)NNc2nnc(C)c(=O)[nH]2)cc1	5	-11	0	135*	1	129	101	-6	99
CCN1C(=O)c2cccc3c(S(=O)(=O)Nc4ncccc4C)ccc1c23	-10	18	2	82*[inhibitor]	9	85	105	3	105
S=c1[nH]nc(-c2cccnc2)n1-c1ccccc1	2	-20	0	80*[inhibitor]	-1	101	98	-4	105
CCOc1ccc(CCNC(=O)CS(=O)Cc2nc(-c3ccccc3C)oc2C)cc1OCC (stereo not drawn)	3	nt	nt	100	nt	102	nt	nt	nt
Cc1[nH]c2ccccc2c1/C=C(\C#N)C(=O)NCc1ccccc1	134*	-17	0	108	2	15*	106	4	101
CCn1cc(C(=O)NCc2ccc3c(c2)OCO3)c(=O)c2cc(F)c(N3CCN(C)CC3)cc21	12	10	4	105	13	138*	114	7	106
O=C(CC(=O)N/N=C/c1c(Cl)cccc1Cl)NCc1cccnc1	4	nt	nt	101	nt	103	nt	nt	nt
CCN1CCN(c2cc(C)c3cc(NC(=S)NCCN(C)C)ccc3n2)CC1	13	nt	nt	106	nt	125	nt	nt	nt
COc1ccccc1-n1c(-c2ccccc2)c[nH]c1=S	-21	8	-1	49*[inhibitor]	-1	65	87	-5	88
Cc1ccc(OC(C)C(=O)Nc2ccccc2C(=O)N2CCN(C)CC2)cc1 (stereo not drawn)	1	nt	nt	97	nt	102	nt	nt	nt
CN1CCN(Cc2ccc(Sc3ccc(Cl)cc3)c([N+](=O)[O-])c2)CC1	27	86*	1	107	2	157*	122	8	102
Cc1ccc(C2C(/C=C3/SC(=S)NC3=O)=C(c3cccs3)Oc3ccccc32)cc1 (stereo not drawn)	-6	35	1	97	-2	76	nt	nt	nt
CCOC(=O)C(CCCOc1ccccc1)C(=O)OCC	-35	-9	0	43*[inhibitor]	2	65	96	-5	101
O=C(CCl)Nc1cc(S(=O)(=O)N2CCCCCC2)ccc1Cl	0	-7	1	130*	16	100	107	2	106
SMILES	MEKK2 mut-MEK5	WT yeast gro inh	ABCB1 block	MEKK3 PB1 HTS	ABCG2 inh	MEKK2wt PB1 HTS	MEKK2wt confirm	MEKK2mut confirm	MEKK3 confirm
Cc1ccc(C(=O)NS(=O)(=O)c2ccc(N=NN(C)C)cc2)cc1	-1	1	1	101	8	101	nt	nt	nt
CCOc1cc(C2C3=C(CC(C)(C)CC3=O)N(C)C3=C2C(=O)CC(C)(C)C3)ccc1O	1	nt	nt	107	nt	110	nt	nt	nt
Cc1ccnc(NC(=O)/C=C/c2cccs2)c1	58*	5	0	120	16	178*	105	-7	97
CCOC(=O)Cc1nc(-c2ccccc2)n[nH]1	-3	-3	1	91	2	1.0*[inhibitor]	95	-6	93
CCOC(=O)c1sc(NC(=O)CN2C(=O)NC3(CCCCCCC3)C2=O)c(C(=O)OCC)c1C	-11	nt	nt	35*[inhibitor]	nt	25*[inhibitor]	100	2	106
CCNC(=S)N(CCc1c(C)[nH]c2ccc(Cl)cc12)Cc1cccnc1	29*	nt	nt	106	nt	127	118	10	104
COc1ccc(SC[C@H](CC(C)C)N2CCN(CCc3ccccc3)CCC2=O)cc1	10	nt	nt	106	nt	137*	124	14	104
COc1ccc(N(C(=O)CNC(=O)c2ccco2)C(C(=O)NC2CCCC2)c2ccco2)cc1 (stereo not drawn)	-1	nt	nt	98	nt	99	nt	nt	nt
CCCSc1nc(C)cc(=O)[nH]1	2	-8	0	101	-4	105	nt	nt	nt
COc1ccc(CNCC(O)(c2ccc(Cl)cc2)c2ccc(Cl)cc2)cc1OC	39	-2	6	113	8	179*	131	9	100
O=C(O)/C=C/c1ccc2ccccc2n1	-2	-32	1	100	3	97	nt	nt	nt
COc1cc(C(C)=O)ccc1COc1ccc(C(=O)OCC(N)=O)cc1OC	-1	-12	-1	72*[inhibitor]	-1	98	110	12	107
CC(C(=O)Nc1ccc(N2CCOCC2)cc1)N1C(=O)c2ccccc2C1=O (stereo not drawn)	-1	-9	1	93	2	95	nt	nt	nt
O=C1OC(c2ccccc2)=C/C1=C\N1CCOCC1	-16	30	0	2.0*[inhibitor]	3	2.0*[inhibitor]	107	3	105

Bioassay records as filed in PubChem BioAssay.
